Results as given in ChEMBL document CHEMBL1152621, “Synthesis and discovery of pyrazole-5-carbohydrazide N-glycosides as inducer of autophagy in A549 lung cancer cells” (Bioorg Med Chem, 2009).
The source made the active and inactive calls. No cut-off for these calls is given here.

Legend:
[1] = tested on: A549; test: Growth inhibition of human A549 cells after 48 hrs by sulforhodamine B assay; assay type: functional, cell-based; conditions: A549, 48 h
Summary of the method: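 A549 (RPMI 1640, 10% bovine calf serum, seeded 6250/cm2) exposed 24 h after seeding to compound at 10, 20 or 40 µM, 0.1% DMSO control, for 24 or 48 h. TCA fixation 1 h at 4 °C, 0.4% SRB in 1% acetic acid, dye dissolved in 10 mM Tris base pH 10.5, OD 510 nm; mean ± SE, n = 3.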

[2] = tested on: A549; test: Effect on cell morphology in human A549 cells assessed as induction of vacuolization at 40 uM after 24 hrs by phase contrast microscopy; assay type: functional, cell-based
Summary of the method: (§1)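 A549 in RPMI 1640 with 10% bovine calf serum, 80 U/ml gentamicin, 37 °C, 5% CO2; seeded at 6250/cm2. Treated with compound or left untreated for 24 or 48 h. Morphology (vacuoles, cell number) photographed at 400× under inverted phase contrast microscope.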

[3] = tested on: A549; test: Effect on cell morphology in human A549 cells assessed as decrease in cell number at 40 uM after 24 hrs by phase contrast microscopy; assay type: functional, cell-based; summary of the method: as §1
[4] = tested on: A549; test: Effect on cell morphology in human A549 cells assessed as decrease in cell number at 40 uM after 48 hrs by phase contrast microscopy; assay type: functional, cell-based; summary of the method: as §1
[5] = tested on: A549; test: Induction of necrosis in human A549 cells at 40 uM after 48 hrs assessed as increase in LDH release; assay type: cell-based; conditions: a549, 48 h
Summary of the method: (§2)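 A549 treated 48 h at 20 or 40 µM, 0.1% DMSO control; culture medium collected and LDH release measured with a commercial lactate dehydrogenase kit; mean ± SE, n = 3.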

[6] = tested on: A549; test: Induction of autophagy in human A549 cells assessed as increase in LC3-II protein level at 40 uM after 48 hrs by Western blot; assay type: functional, cell-based
Summary of the method: (§3)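 A549 treated 24 or 48 h at 20 or 40 µM. Lysis in 0.5% SDS/Tris pH 7.5 buffer with protease inhibitors; Bradford protein; 15% SDS-PAGE, PVDF, milk block; anti-LC3b, anti-p62, anti-β-actin overnight 4 °C, HRP secondaries, chemiluminescence on X-ray film. Levels normalized to β-actin, expressed as percent of control.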

[7] = tested on: A549; test: Induction of autophagy in human A549 cells assessed as increase in LC3-II protein level at 40 uM after 24 hrs by Western blot; assay type: functional, cell-based; summary of the method: as §3
[8] = tested on: A549; test: Induction of autophagy in human A549 cells assessed as decrease in p62 protein level at 40 uM after 24 hrs by Western blot; assay type: functional, cell-based; summary of the method: as §3
[9] = tested on: A549; test: Induction of autophagy in human A549 cells assessed as decrease in p62 protein level at 40 uM after 48 hrs by Western blot; assay type: functional, cell-based; summary of the method: as §3
[10] = tested on: A549; test: Effect on cell morphology in human A549 cells assessed as induction of vacuolization at 40 uM after 48 hrs by phase contrast microscopy; assay type: functional, cell-based; summary of the method: as §1
[11] = tested on: A549; test: Effect on cell morphology in human A549 cells assessed as induction of vacuolization at 20 uM after 24 hrs by phase contrast microscopy; assay type: functional, cell-based; summary of the method: as §1
[12] = tested on: A549; test: Effect on cell morphology in human A549 cells assessed as decrease in cell number at 20 uM after 24 hrs by phase contrast microscopy; assay type: functional, cell-based; summary of the method: as §1
[13] = tested on: A549; test: Effect on cell morphology in human A549 cells assessed as decrease in cell number at 20 uM after 48 hrs by phase contrast microscopy; assay type: functional, cell-based; summary of the method: as §1
[14] = tested on: A549; test: Induction of necrosis in human A549 cells at 20 uM after 48 hrs assessed as increase in LDH release; assay type: cell-based; conditions: a549, 48 h; summary of the method: as §2
[15] = tested on: A549; test: Induction of autophagy in human A549 cells assessed as increase in LC3-II protein level at 20 uM after 48 hrs by Western blot; assay type: functional, cell-based; summary of the method: as §3
[16] = tested on: A549; test: Induction of autophagy in human A549 cells assessed as increase in LC3-II protein level at 20 uM after 24 hrs by Western blot; assay type: functional, cell-based; summary of the method: as §3
[17] = tested on: A549; test: Induction of autophagy in human A549 cells assessed as decrease in p62 protein level at 20 uM after 24 hrs by Western blot; assay type: functional, cell-based; summary of the method: as §3
[18] = tested on: A549; test: Induction of autophagy in human A549 cells assessed as decrease in p62 protein level at 20 uM after 48 hrs by Western blot; assay type: functional, cell-based; summary of the method: as §3

Row | IC50 [1] | SMILES | Activity [2] | Activity [3] | Activity [4] | Activity [5] | Activity [6] | Activity [7] | Activity [8] | Activity [9] | Activity [10] | other results
1 | 15.2 µM | CC(C)(C)c1ccc(Cn2nc(-c3ccccc3)cc2C(=O)NN[C@@H]2OC[C@@H](O)[C@H](O)[C@H]2O)cc1 | Active | Active | Active | Non-toxic | Active | inactive | Active | Active |  | 
2 | 26.6 µM | CC(C)(C)c1ccc(Cn2nc(-c3ccc(Cl)cc3)cc2C(=O)NN[C@@H]2O[C@H](CO)[C@@H](O)[C@H](O)[C@H]2O)cc1 | Active | Active | Active | Non-toxic | Active | inactive | Active | Active |  | 
3 | 38.9 µM | COc1ccc(-c2cc(C(=O)NN[C@@H]3O[C@H](CO)[C@@H](O)[C@H](O)[C@H]3O)n(Cc3ccc(C(C)(C)C)cc3)n2)cc1 |  |  |  | Non-toxic |  |  |  |  | Active | 
4 | 35 µM | O=C(NN[C@@H]1O[C@H](CO)[C@@H](O)[C@H](O)[C@H]1O)c1cc(-c2ccc(Cl)cc2)nn1Cc1ccc(Cl)nc1 |  |  |  | Non-toxic |  |  |  |  | Active | 
5 | 21.6 µM | CC(C)(C)c1ccc(Cn2nc(-c3ccccc3)cc2C(=O)NN[C@@H]2O[C@H](CO)[C@@H](O)[C@H](O)[C@H]2O)cc1 | Active | Active | Active | Non-toxic | Active | inactive | Active | Active |  | 
6 | 24.9 µM | COc1ccc(-c2cc(C(=O)NN[C@@H]3OC[C@@H](O)[C@H](O)[C@H]3O)n(Cc3ccc(C(C)(C)C)cc3)n2)cc1 |  |  |  | Non-toxic |  |  |  |  | Active | 
7 | 13.9 µM | CC(C)(C)c1ccc(Cn2nc(-c3ccc(Cl)cc3)cc2C(=O)NN[C@@H]2OC[C@@H](O)[C@H](O)[C@H]2O)cc1 |  |  |  | Toxic |  |  |  |  |  | Activity [11]: Active; Activity [12]: Active; Activity [13]: Active; Activity [14]: Non-toxic; Activity [15]: Active; Activity [16]: inactive; Activity [17]: Active; Activity [18]: Active
8 | 31.8 µM | O=C(NN[C@@H]1O[C@H](CO)[C@@H](O)[C@H](O)[C@H]1O)c1cc(-c2ccc(Cl)cc2)nn1Cc1ccccc1 |  |  |  | Non-toxic |  |  |  |  |  | 
